High-throughput results: PubChem, SRMLSC
The entries come from a sample that favours hits as a whole.
E coli WT inh: growth inhibitors of wild type E. coli, primary screen, strain BW25113 wild type, absorbance readout; E. coli BW25113 growth inhibition, OD600; actives 0.05% (n = 20,000); inhibition, % at 10 µM; in the data active = inhibition above about 40%;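 note: bacteria exposed to compound for 20 hours at 37 °C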
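System: bacterial strain in a whole-cell growth screen; medium: LB broth with 50 µg/mL kanamycin; detection: absorbance at 615 nm; schedule: 20 h exposure, 37 °C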
* hit, by the source's call.

Results for CS(=O)(=O)N(CCc1ccccc1)CC(=O)NCc1ccco1 ?
E coli WT inh: -4

How did c1ccc(COc2ccc(CNn3cnnc3)cc2)cc1 do in these assays?
E coli WT inh: -9

How did c1ccc(CNC2=NCCC2)nc1 do in these assays?
E coli WT inh: 7

How did COc1ccc(CCn2c(=N)c(C#N)cc3c(=O)n4ccccc4nc32)cc1 do in these assays?
E coli WT inh: -2

Results for CCCCC(SCC(=O)Nc1ccccc1)C(=O)O (stereo not drawn) ?
E coli WT inh: 5

Results for NC(=O)C1CCCN(S(=O)(=O)c2ccc(Br)cc2)C1 (stereo not drawn) ?
E coli WT inh: -8

What do the screens show for `Cc1ccnc(SCCn2c(Br)nc3c2c(=O)n(C)c(=O)n3C)n1`?
E coli WT inh: -15

Results for O=c1[nH]c(=O)n([C@H]2C[C@H](O)[C@@H](CO)O2)cc1F ?
E coli WT inh: 17

How did CCOC(=O)CSc1nnc(Cn2nnc(-c3ccccc3)n2)n1C do in these assays?
E coli WT inh: -19

What do the screens show for `O=S(=O)(c1ccc(N2CCCC2)cc1)C(F)(F)F`?
E coli WT inh: -19

What do the screens show for `CN(C)CCCN1C(=O)C(=O)/C(=C(/O)c2ccc3c(c2)OCCO3)C1c1ccccn1` (stereo not drawn)?
E coli WT inh: -20

How did Cc1[nH]nc(N=CC2=C(O)CC(C)(C)CC2=O)c1-c1ccc(Cl)cc1 do in these assays?
E coli WT inh: -1

What do the screens show for `C1COC(NC(C2CC2)C2CC2)=N1`?
E coli WT inh: 0

How did CC1CCc2cc(F)cc3c(O)c(C(=O)NCC4CCCO4)c(=O)n1c23 (stereo not drawn) do in these assays?
E coli WT inh: 7

Results for O=C(c1cccc(C(F)(F)F)c1)N1CCN(C2CCCCC2)CC1 ?
E coli WT inh: -17

What do the screens show for `CCn1cc(C(=O)O)c(=O)c2cc(F)c(N3CCNCC3)cc21`?
E coli WT inh: 76*

How did COc1nc(OC)nc(N2CCC(C(=O)NCc3cccs3)CC2)n1 do in these assays?
E coli WT inh: 1

How did COc1cc2nc(N3CCNCC3)nc(N)c2cc1OC do in these assays?
E coli WT inh: -16

Results for CC12CCC(C(=O)N3CCc4ccccc43)(CC1=O)C2(C)C (stereo not drawn) ?
E coli WT inh: -24

Results for CC12CCC(C(=O)N3CCN(C(=O)C45CCC(C)(C(=O)O4)C5(C)C)CC3)(OC1=O)C2(C)C ?
E coli WT inh: -4

What do the screens show for `c1ccc(CNc2ccc3c(c2)ncn3C2CCCCC2)nc1`?
E coli WT inh: -3

What do the screens show for `COc1ccc(C2CC(c3cccc(OC)c3OC)n3nnnc3N2)cc1` (stereo not drawn)?
E coli WT inh: -15

What do the screens show for `Cn1c(Cc2ccccc2)nnc1SCC(=O)c1ccc(Br)s1`?
E coli WT inh: 4

Results for CCOC(=O)N1CCN(C(=O)c2cn(CC)c3cc(N4CCN(C)CC4)c(F)cc3c2=O)CC1 ?
E coli WT inh: 71*

How did COc1ccc(-c2noc(CSc3nc(N)c(-c4ccccc4)c(=O)[nH]3)n2)cc1 do in these assays?
E coli WT inh: -20

How did Cc1nnc(Sc2nc(Sc3nnc(C)s3)nc(N3CCN(C)CC3)n2)s1 do in these assays?
E coli WT inh: -16

What do the screens show for `CC(C)CCNC(=O)C(C)N(Cc1ccc(F)cc1)C(=O)c1ccc(CN2CCCCC2)o1` (stereo not drawn)?
E coli WT inh: -5

What do the screens show for `CCCc1cc(=O)[nH]c(SCC(=O)N2CCN(c3ccc(F)cc3)CC2)n1`?
E coli WT inh: -16

What do the screens show for `Cc1cc(NS(=O)(=O)c2ccc(N)cc2)no1`?
E coli WT inh: 5

How did Cc1cn([C@H]2C[C@H](N=[N+]=[N-])[C@@H](CO)O2)c(=O)[nH]c1=O do in these assays?
E coli WT inh: 72*

How did CCn1cc(C(=O)O)c(=O)c2ccc(C)nc21 do in these assays?
E coli WT inh: 26

How did O=C(Nc1ccccc1C(=O)NCCN1CCOCC1)c1ccco1 do in these assays?
E coli WT inh: -21

Results for Cc1cccc(N2CCN(C(=O)Cn3nc(Cc4ccncc4)c4ccccc4c3=O)CC2)c1C ?
E coli WT inh: 1

How did COc1ccc(C(=O)NC(C)c2nnc(SCC(=O)Nc3nc4ccccc4s3)n2C)cc1 (stereo not drawn) do in these assays?
E coli WT inh: -6

Results for CN(C)CCCN1C(=O)C(O)=C(C(=O)c2cccs2)C1c1ccccn1 (stereo not drawn) ?
E coli WT inh: -14

What do the screens show for `CCCNC(=O)c1cccc(COCC(F)(F)C(F)F)c1`?
E coli WT inh: -11

Results for C=C(C)c1cccc(C(C)(C)NC(=O)N2CCN(CC(N)=O)CC2)c1 ?
E coli WT inh: -19

What do the screens show for `CCOc1ccc(N2C(=O)CC(N3CCN(c4ccc(C(=O)c5ccncc5)cc4)CC3)C2=O)cc1` (stereo not drawn)?
E coli WT inh: 21

Results for COc1ccccc1N1CCN(C(=O)CSc2nc(C)c(Cc3ccccc3)c(=O)[nH]2)CC1 ?
E coli WT inh: -16

What do the screens show for `CNC(=O)CSc1nc2c(c(=O)n(C)c(=O)n2C)n1Cc1ccc(C)cc1`?
E coli WT inh: -2

What do the screens show for `CCOC(=O)N1CCN(c2cc3[nH]c(=S)[nH]c3cc2F)CC1`?
E coli WT inh: 10

How did Cc1cc(NC(=O)CCC2CCCC2)no1 do in these assays?
E coli WT inh: -29

How did CC1(C(=O)CSc2nc3ccccc3s2)CCC(=O)O1 (stereo not drawn) do in these assays?
E coli WT inh: -4

What do the screens show for `COc1ccccc1CNc1nc2nc(C)cc(=O)n2[nH]1`?
E coli WT inh: -21

What do the screens show for `N#C/C(=C\c1ccc[nH]1)S(=O)(=O)c1ccccc1`?
E coli WT inh: -9

Results for COc1ccc(Cc2nnc3n2N=C(c2cc4ccccc4o2)CS3)cc1OC ?
E coli WT inh: -2

What do the screens show for `O=c1oc2c3c4c(cc2cc1-c1nc2ccccc2[nH]1)CCCN4CCC3`?
E coli WT inh: -1

What do the screens show for `CCC(=O)c1cc(F)c(N2CCN(C(=O)Cc3ccccc3)CC2)cc1C`?
E coli WT inh: -17

How did O=C(OCc1cccs1)c1ccccc1NS(=O)(=O)c1ccc2c(c1)OCCO2 do in these assays?
E coli WT inh: 5

Results for CC1CCc2cc(F)cc3c(=O)c(C(=O)O)cn1c23 (stereo not drawn) ?
E coli WT inh: 44*

Results for CCN1CCN(C(=O)c2cn(CC)c3ccc(S(=O)(=O)N(C)C)cc3c2=O)CC1 ?
E coli WT inh: 5

Results for CCN(CC(=O)NCc1ccccn1)S(=O)(=O)c1ccc(Cl)cc1 ?
E coli WT inh: -27

What do the screens show for `CC(C)(C)NC(=O)CC(CC(=O)O)c1ccccc1` (stereo not drawn)?
E coli WT inh: -6

How did COC(=O)c1ccc(CNC(=O)CSc2nc3sc(C)c(C)c3c(=O)n2C)o1 do in these assays?
E coli WT inh: -8

How did Cc1ccc(N(CC(=O)O)S(C)(=O)=O)cc1Cl do in these assays?
E coli WT inh: -21

How did COc1ccccc1-n1nnnc1SCc1cc2c(cc1Br)OCO2 do in these assays?
E coli WT inh: -9

How did C=CCN(C(=O)CNS(=O)(=O)c1ccccc1)C(C(=O)NCCOC)c1ccncc1 (stereo not drawn) do in these assays?
E coli WT inh: 2

How did CNC(=O)CN(C1CCCCC1)S(=O)(=O)c1ccc(OC)c(Cl)c1 do in these assays?
E coli WT inh: -19

How did CC(O)c1cccc(NC2=CC(=O)CC(C)(C)C2)c1 (stereo not drawn) do in these assays?
E coli WT inh: -12

How did Cn1c(Cc2csc(N)n2)nnc1SCC(=O)NCc1ccccc1 do in these assays?
E coli WT inh: -8

How did CCOC(=O)N1CCN(C(=O)c2ccc3c(=O)n(CCc4ccccc4)c(=O)[nH]c3c2)CC1 do in these assays?
E coli WT inh: 7

How did COc1ccc(NC(=O)c2cccc(Cn3cc(Br)cn3)c2)cn1 do in these assays?
E coli WT inh: -19
